Test results from PMC2948583 (Journal of proteome research, 2010).

What was measured:
[1] = test system: whole saliva proteases; assay: Proteolysis of purified statherin in pooled whole saliva; assay type: in vitro ADME, human; conditions: WS boiled to abolish protease activities; statherin 400 µg/ml; 37°C; RP-HPLC
Procedure, shortened: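 Pooled Parafilm-stimulated whole saliva from four healthy donors, boiled to abolish protease activity. Statherin, purified from parotid secretion by zinc precipitation and RP-HPLC, added to 400 µg/ml final. Incubated at 37°C and sampled at 0, 10, 30, 60 and 90 min. Aliquots boiled 10 min, diluted in 0.1% TFA, and run on analytical C-18 RP-HPLC (0–55% buffer B over 74 min). Intact statherin peak integrated.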

[2] = test system: whole saliva supernatant proteases; assay: Proteolysis of purified statherin in pooled whole saliva supernatant; assay type: in vitro ADME, human; conditions: WSS boiled to abolish protease activities; statherin 400 µg/ml; 37°C; RP-HPLC
Procedure, shortened: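 Supernatant from pooled stimulated whole saliva (14,000 × g, 20 min, 4°C), boiled to abolish protease activity. Parotid-derived purified statherin added to 400 µg/ml final. Incubated at 37°C and sampled at 0, 1, 3, 5 and 7 h. Aliquots boiled 10 min, diluted in 0.1% TFA, and analysed by analytical C-18 RP-HPLC (0–55% of 80% acetonitrile/0.1% TFA over 74 min). Intact statherin peak area integrated.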

For “statherin (DSSEEKFLRRIGRFGYGYGPYQPVPEQPLYPQPYQPQYQQYTF; UniProt P02808 20-62, looked up)”, the “Stability of statherin in boiled WS (control)” value [1] was “remained intact” and the “Stability of statherin in boiled WSS (control)” value [2] was “remained intact”.
